Data on 25 molecules can be found in ChEMBL document CHEMBL1148232, “Inhibitory activities against topoisomerase I and II by polyhydroxybenzoyl amide derivatives and their structure-activity relationship” (Bioorg Med Chem Lett, 2004).

Test [1] deals with T1, DNA topoisomerase 1 (Homo sapiens, UniProt P11387).
T1 sequence (P11387 whole entry): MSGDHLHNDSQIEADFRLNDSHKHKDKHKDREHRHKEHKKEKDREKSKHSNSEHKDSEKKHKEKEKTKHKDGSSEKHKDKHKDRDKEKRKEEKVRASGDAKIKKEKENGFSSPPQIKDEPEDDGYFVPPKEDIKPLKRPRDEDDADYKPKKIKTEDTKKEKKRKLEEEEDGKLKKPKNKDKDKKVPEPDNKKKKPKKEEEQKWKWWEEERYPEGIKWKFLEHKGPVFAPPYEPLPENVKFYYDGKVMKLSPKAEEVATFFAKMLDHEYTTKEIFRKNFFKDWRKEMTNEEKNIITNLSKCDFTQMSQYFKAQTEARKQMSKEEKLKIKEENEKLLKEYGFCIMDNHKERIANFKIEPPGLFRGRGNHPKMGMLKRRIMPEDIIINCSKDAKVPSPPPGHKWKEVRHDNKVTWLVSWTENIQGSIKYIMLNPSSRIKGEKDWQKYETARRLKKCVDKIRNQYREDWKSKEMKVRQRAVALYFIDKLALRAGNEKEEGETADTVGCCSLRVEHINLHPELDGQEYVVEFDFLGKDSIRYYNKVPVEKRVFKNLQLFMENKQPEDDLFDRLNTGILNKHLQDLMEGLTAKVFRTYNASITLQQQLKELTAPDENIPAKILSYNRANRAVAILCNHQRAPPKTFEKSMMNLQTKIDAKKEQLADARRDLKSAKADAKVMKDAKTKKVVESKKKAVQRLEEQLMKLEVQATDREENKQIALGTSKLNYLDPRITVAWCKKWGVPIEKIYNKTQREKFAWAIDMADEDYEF
The test is described as follows: Inhibitory concentration against relaxation activity of DNA topoisomerase I by detecting the conversion of supercoiled pBR322 DNA to its relaxed form.

For test [2], the target named is T2, DNA topoisomerase II (Homo sapiens, UniProt P11388+Q02880). The test can be described thus: Inhibitory concentration against relaxation activity of DNA topoisomerase II by detecting the conversion of supercoiled pBR322 DNA to its relaxed form. It is filed as protein assay.
Test [3] deals with T2, DNA topoisomerase II. The test is described as follows: Inhibition of relaxation activities of DNA topoisomerase II with respect to pBR322 DNA. It is filed as protein assay. Put shortly:
(§1)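 Ki from Lineweaver–Burk plots: the rate of relaxation of supercoiled pBR322 DNA by the topoisomerase was measured across a range of DNA substrate concentrations, with and without inhibitor.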

Test [4] concerns HeLa. The test can be described thus: Growth inhibitory concentration of compound was determined against HeLa cells by alamar blue assay. The format is functional. The conditions noted are these: Homo sapiens. In general terms: Alamar Blue is a resazurin reagent that responds to reducing activity.
In test [5] the target is T1, DNA topoisomerase 1. The test can be described thus: Inhibition of relaxation activities of DNA topoisomerase I with respect to pBR322 DNA. Put shortly: as §1
The test system of test [6] is HeLa. The test is described as follows: Concentration required to inhibit S phase and G2/M phase in HeLa cells. The conditions noted are these: Homo sapiens. It is filed as functional, cell-based. The method, boiled down: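 HeLa cells cultured with compound, then cell-cycle progression analysed by flow cytometry; read-out was the percentage of cells in the G0/G1, S and G2/M phases.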

Structures are written as SMILES. Some results are limits rather than exact numbers.

Take `O=C(Nc1ccccc1NC(=O)c1ccc(O)cc1)c1ccc(O)cc1`: the half-inhibitory concentration (IC50) on DNA topoisomerase 1 [1] is more than 100 µM.
Molecule `O=C(Nc1ccc(NC(=O)c2ccc(O)c(O)c2)cc1)c1ccc(O)c(O)c1` yielded an IC50 at DNA topoisomerase 1 [1] of 2.6 µM.
On to `O=C(Nc1ccccc1NC(=O)c1cc(O)c(O)c(O)c1)c1cc(O)c(O)c(O)c1`, for which the IC50 came to 0.09 µM on DNA topoisomerase II [2] and 0.9 µM on DNA topoisomerase 1 [1]. For the same molecule, the Ki amounted to 0.0741 µM on DNA topoisomerase II [3] and 0.4 µM on DNA topoisomerase 1 [5]. In the test on HeLa [4], this molecule showed a GI50 of 30 µM.
The molecule `CC(=O)Oc1ccc(C(=O)Nc2ccccc2NC(=O)c2ccc(OC(C)=O)c(OC(C)=O)c2)cc1OC(C)=O` returned an IC50 at DNA topoisomerase 1 [1] of 88 µM. That is a double-digit micromolar value.
Molecule `CC(=O)Oc1ccc(C(=O)Nc2ccc(NC(=O)c3ccc(OC(C)=O)c(OC(C)=O)c3)cc2)cc1OC(C)=O` displayed a 50% inhibitory concentration (IC50) at DNA topoisomerase 1 [1] of more than 100 µM.
The molecule `O=C(Nc1ccccc1)c1cc(O)c(O)c(O)c1` displayed a half-inhibitory concentration (IC50) against DNA topoisomerase 1 [1] of more than 100 µM.
On the same count and under the same terms, the figure for `CC(=O)Oc1ccc(C(=O)Nc2cccc(NC(=O)c3ccc(OC(C)=O)cc3)c2)cc1` is more than 100 µM.
On the same count and under the same terms, then `O=C(Nc1nc2ccccc2s1)c1ccc(O)c(O)c1`, with 16.9 µM.
The molecule `CC(=O)Oc1cc(C(=O)Nc2cccc(NC(=O)c3cc(OC(C)=O)c(OC(C)=O)c(OC(C)=O)c3)c2)cc(OC(C)=O)c1OC(C)=O` registered an IC50 at DNA topoisomerase 1 [1] of 11.2 µM.
In turn, `CC(=O)Oc1ccc(C(=O)Nc2cccc(NC(=O)c3ccc(OC(C)=O)c(OC(C)=O)c3)c2)cc1OC(C)=O` showed a 50% inhibitory concentration (IC50) against DNA topoisomerase 1 [1] of 43.2 µM.
As to `O=C(Nc1cccc(NC(=O)c2ccc(O)c(O)c2)c1)c1ccc(O)c(O)c1`, it took 10 µM to reach half-maximal inhibition against DNA topoisomerase 1 [1] (IC50).
The molecule `CC(=O)Oc1ccc(C(=O)Nc2ccccc2NC(=O)c2ccc(OC(C)=O)cc2)cc1` displayed an IC50 against DNA topoisomerase 1 [1] of more than 100 µM.
Same read-out and setting: the figure for `O=C(Nc1nc2ccccc2s1)c1ccc(O)cc1` is more than 100 µM.
For `O=C(Nc1ccc(NC(=O)c2cc(O)c(O)c(O)c2)cc1)c1cc(O)c(O)c(O)c1`, the half-inhibitory concentration (IC50) at DNA topoisomerase II [2] worked out at 0.15 µM; against DNA topoisomerase 1 [1] it was 1.4 µM.
With `CC[C@@]1(O)C(=O)OCc2c1cc1n(c2=O)Cc2cc3ccccc3nc2-1` [CAMPTOTHECIN], the Concentration in the test on HeLa [6] turned out to be 0.1 µM. Also, the GI50 in the test on HeLa [4] turned out to be 0.6 µM.
On to `O=C(Nc1ccccc1NC(=O)c1ccc(O)c(O)c1)c1ccc(O)c(O)c1`, for which the IC50 at DNA topoisomerase 1 [1] was 6.4 µM.
For `O=C(Nc1ccc(NC(=O)c2ccc(O)cc2)cc1)c1ccc(O)cc1`, on DNA topoisomerase 1 [1], the concentration for half-maximal inhibition (IC50) is more than 100 µM.
On to `CC(=O)Oc1ccc(C(=O)Nc2ccc(NC(=O)c3ccc(OC(C)=O)cc3)cc2)cc1`, for which the IC50 at DNA topoisomerase 1 [1] was more than 100 µM.
`COc1cc([C@@H]2c3cc4c(cc3[C@@H](O[C@@H]3O[C@@H]5CO[C@@H](C)O[C@H]5[C@H](O)[C@H]3O)[C@H]3COC(=O)[C@H]23)OCO4)cc(OC)c1O` [ETOPOSIDE]: in the test with HeLa [6], the Concentration turned out to be 2 µM. Further, in the test on HeLa [4], the concentration for 50% growth inhibition (GI50) turned out to be 40 µM.
At DNA topoisomerase 1 [1], `O=C(Nc1nc2ccccc2s1)c1cc(O)c(O)c(O)c1` gave an IC50 of 8.2 µM.
Still for that read-out and setting: then `O=C(Nc1ccccc1NC(=O)c1ccccc1)c1ccccc1`, with more than 100 µM.
In the case of `O=C(Nc1cccc(NC(=O)c2ccc(O)cc2)c1)c1ccc(O)cc1`, the IC50 against DNA topoisomerase 1 [1] was more than 100 µM.
As to `O=C(Nc1cccc(NC(=O)c2cc(O)c(O)c(O)c2)c1)c1cc(O)c(O)c(O)c1`, the IC50 against DNA topoisomerase II [2] was 0.22 µM; on DNA topoisomerase 1 [1] it was 1.6 µM.
On to `CC(=O)Oc1cc(C(=O)Nc2ccccc2NC(=O)c2cc(OC(C)=O)c(OC(C)=O)c(OC(C)=O)c2)cc(OC(C)=O)c1OC(C)=O`, for which the IC50 at DNA topoisomerase 1 [1] stood at 4.7 µM.
In turn, `CC(=O)Oc1cc(C(=O)Nc2ccc(NC(=O)c3cc(OC(C)=O)c(OC(C)=O)c(OC(C)=O)c3)cc2)cc(OC(C)=O)c1OC(C)=O` returned an IC50 against DNA topoisomerase 1 [1] of 8.6 µM.

A word on the IC50: it is the point on the concentration scale where inhibition reaches its midpoint. Low values mean higher potency, high ones lower potency. As usually defined, the Ki is the equilibrium dissociation constant of an inhibitor or competing ligand from its target. The term GI50 denotes the concentration giving 50% growth inhibition. High values mean lower sensitivity of the cells, low ones greater sensitivity of the cells.
